Test results reported in ChEMBL document CHEMBL4130397, “Tulongicin, an Antibacterial Tri-Indole Alkaloid from a Deep-Water Topsentia sp. Sponge” (J Nat Prod, 2017).
pIC50: −log10 of the molar value. ≈ marks a conversion by molar mass, not a printed value.

What was measured:
Escherichia coli = assay: Antibacterial activity against Escherichia coli ATCC 25922 by CLSI method; format: functional
Method in brief: (§1)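 Broth MIC per CLSI guidelines against ATCC strains; each compound tested in duplicate in at least two independent experiments; top concentration tested 100 μg/mL.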

Staphylococcus aureus = assay: Antibacterial activity against Staphylococcus aureus ATCC 29213 by CLSI method; format: functional; method in brief: as §1
[1] = test system: Human immunodeficiency virus 1; assay: Antiviral activity against ENV pseudotyped CXCR4-tropic HIV1 HxB2 infected in human TZM-bl cells after 24 hrs by luciferase reporter gene assay; format: functional, organism-based; conditions: Human immunodeficiency virus 1, M:B_HXB2R
[2] = test system: Human immunodeficiency virus 1; assay: Antiviral activity against ENV pseudotyped CCR5-tropic HIV1 isolate YU2 infected in human TZM-bl cells after 24 hrs by luciferase reporter gene assay; format: functional, organism-based; conditions: Human immunodeficiency virus 1, isolate YU2, TZM-bl
BSC-1 = assay: Cytotoxicity against African green monkey BSC1 cells; format: cell-based; conditions: Chlorocebus aethiops
HCT-116 = assay: Cytotoxicity against human HCT116 cells; format: cell-based

Molecule	MIC (Escherichia coli)	MIC (Staphylococcus aureus)	pIC50 [1]	pIC50 [2]	pIC50 (BSC-1)	pIC50 (HCT-116)
GENTAMICIN	1 µg/mL					
Cc1onc(-c2ccccc2)c1C(=O)N[C@@H]1C(=O)N2[C@@H]1SC(C)(C)[C@@H]2C(=O)O [OXACILLIN]		0.25 µg/mL (≈ 0.623 µM)				
Brc1ccc2c(C(C3=NC[C@H](c4c[nH]c5cc(Br)ccc45)N3)c3c[nH]c4cc(Br)ccc34)c[nH]c2c1	> 100 µg/mL	1.2 µg/mL (≈ 1.8 µM)	5.57	5.41	4.34	5.00
O[C@H](C1=NC[C@H](c2c[nH]c3cc(Br)ccc23)N1)c1c[nH]c2cc(Br)ccc12	100 µg/mL (≈ 205 µM)	3.7 µg/mL (≈ 7.58 µM)	5.35	5.46	4.03	4.80
O=C(C1=NC[C@H](c2c[nH]c3cc(Br)ccc23)N1)c1c[nH]c2cc(Br)ccc12	> 100 µg/mL	1.1 µg/mL (≈ 2.26 µM)	4.92	5.02	4.51	4.57
